FLuc inh counter – counter-screen for luciferase assay inhibitors: firefly luciferase inhibition | inhibition, % at 10 µM | 200,000 tested, 1.5% active | P08659 | ATPLite firefly luciferase biochemical luminescence, 10 min;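 active means inhibition above about 50% when tested at 10 µM, limit read from the data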
Target sequence (P08659 whole entry, looked up): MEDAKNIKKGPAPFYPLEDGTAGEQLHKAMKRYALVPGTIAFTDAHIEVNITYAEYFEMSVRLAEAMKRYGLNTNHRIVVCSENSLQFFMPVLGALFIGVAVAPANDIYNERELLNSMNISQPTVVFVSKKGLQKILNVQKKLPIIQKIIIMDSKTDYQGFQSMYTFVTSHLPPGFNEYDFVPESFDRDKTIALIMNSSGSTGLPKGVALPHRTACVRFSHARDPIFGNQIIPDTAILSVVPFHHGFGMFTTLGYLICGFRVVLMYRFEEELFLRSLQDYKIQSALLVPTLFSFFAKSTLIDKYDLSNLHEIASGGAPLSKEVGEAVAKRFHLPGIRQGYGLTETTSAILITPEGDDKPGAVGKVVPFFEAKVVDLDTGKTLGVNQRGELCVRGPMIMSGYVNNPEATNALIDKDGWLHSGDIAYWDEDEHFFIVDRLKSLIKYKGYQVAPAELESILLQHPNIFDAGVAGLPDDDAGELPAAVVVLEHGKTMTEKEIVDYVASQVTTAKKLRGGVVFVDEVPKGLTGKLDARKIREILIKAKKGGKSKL
FLuc act counter – firefly luciferase counter-screen for stimulation assays. P08659. ATPlite luciferase biochemical, luminescence, 10 min; 0 = ATP-free wells, 1 = DMSO control. activation factor at 10 µM. 200,000 tested, under 10 active;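 active means luciferase activation factor, scaled between plate controls, of at least 2 with compound at 10 µM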
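assay system = Luciferase/luciferin detection reagent, cell-free biochemical luciferase assay | also added = ATP substrate | times = 10 min post-reagent at room temperature | measured by = luminescence from luciferase reaction | measure = luciferase activation, seen as luminescence increase over controls | benchmarks = low control with PBS replacing ATP, high control enzyme plus ATP without compound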
TRAIL sens C8 – sensitizes caspase-8 expressing cells to TRAIL; NB7+C8 cells + TRAIL, ATPlite viability luminescence; inhibition (viability loss, TRAIL sensitization), % at 10 µM; 360,000 tested, 1% active; AID 624354;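 active means compounds causing at least 50% loss of cell viability in the single-dose screen, relative to plate controls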
PPC-1+TRAIL kill – compounds killing PPC-1 cancer cells with TRAIL present (potentiator screen, no TRAIL-free arm); PPC-1 cells + TRAIL, ATPLite viability luminescence; cell killing (% activity), % at 4 µM or 5 µM; 220,000 tested, 0.41% active; AID 1443;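 active means cell killing above 50% in the first pass at 4 µM, then a duplicate retest at 5 µM averaging 50% or more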;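 further: plate controls were cells with TRAIL plus DMSO for no effect and medium-only wells lacking cells for full effect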
The depositor's hits bear a star; / = not tested or not shown. In the library only some 1.5% were active in any assay of this set; here they are far more common.

SMILES | FLuc inh counter | FLuc act counter | TRAIL sens C8 | PPC-1+TRAIL kill
CN(C)CCC(=O)N1C/C(=C/c2ccccc2)C(=O)/C(=C\c2ccccc2)C1 | / | / | 95* | /
CCCCNc1c(-c2ccc(SC(C)CC)cc2)nc2ccccn12 (centres undefined) | / | / | 69* | /
Cc1ccc(OCCNS(=O)(=O)c2ccc(N3CCCC3=O)cc2)cc1 | -2 | 1 | 1 | 15
O=C(/C=C/c1ccc(Cl)cc1Cl)c1nc2ccccc2[nH]1 | 66* | 0.3 | 37 | 27
CCOC(=O)COn1c(=O)c(-c2cc3ccccc3o2)[n+]([O-])c2ccccc21 | 52* | 0.5 | 39 | 29
O=C(NCc1ccc(F)cc1)c1c2c(nc3ccccc13)CCN(Cc1ccccc1)C2 | -4 | 1 | -1 | -1
NS(=O)(=O)c1cccn1-c1ncc(C(F)(F)F)cc1Cl | 0 | 1 | -12 | 24
O=S(=O)(c1cnc(Cl)c(Cl)c1)N1CCc2ccccc21 | / | / | 12 | 80*
O=C(/C=C/c1ccccc1)CCN1CCOCC1 | / | / | 13 | /
Cc1ccc(CN(C)C(=O)c2ccc(S(=O)(=O)N(C)c3ccccc3)cc2)o1 | / | / | -12 | /
Cc1cc(C)cc(NS(=O)(=O)c2ccc3c(c2)c(=O)n(C)c(=O)n3C)c1 | -10 | 1.1 | 80* | 17
Cc1ccc(Sc2ncccc2C(=O)O)c(C)c1 | 0 | 1 | -12 | 16
Cc1ccsc1/C=N/Nc1cccc(C(=O)O)c1 | 59* | 0.4 | 16 | 1
Cc1nc(-c2ccccc2)sc1-c1ccnn1C | 57* | 0.4 | 29 | 7
CC1=C(C(=O)N2CCOCC2)CC(CC(=O)NCc2cccs2)C(=O)N1CCC1=CCCCC1 (centres undefined) | / | / | 5 | /
COCCn1c(C)cc(C(=O)Cn2nc(C(=O)O)c3ccccc3c2=O)c1C | 91* | 0.1 | 64* | 17
CSc1ncnc2c1ncn2CCCN(C)CCc1ccccn1 | / | / | 1 | /
C#CCOCCOCCOCCNc1nc(N2CCN(C(=O)Cn3cc(CCCCN)nn3)CC2)nc(N2CCN(C(=O)[C@H]([C@@H](C)CC)n3cc(CCCN=C(N)N)nn3)CC2)n1 | / | / | -15 | /
O=C(c1ccc(Cl)nc1)c1cccs1 | / | / | / | 3
Cc1ccc(NC(=S)c2nc3ccccc3s2)cc1 | 66* | 0.3 | 44* | 26
Cc1ccccc1N1C(=O)c2cccc([N+](=O)[O-])c2C1=O | -5 | 1.1 | 8 | 7
Cn1c(-c2ccc(F)cc2)cnc1NCc1cc2c(cc1[N+](=O)[O-])OCO2 | 2 | 1 | -5 | 6
CC1(C)c2ccccc2N2CC(=O)N(CC(N)=O)C21C (centres undefined) | -6 | 1.1 | 7 | 14
CCOc1ccc2nc(NC(=O)CSc3nnc(-c4ccncc4)n3CC3CCCO3)sc2c1 (centres undefined) | 68* | 0.3 | 46 | 34
O=C(COC(=O)c1ccc(Cl)nc1)c1ccc2c(c1)OCCO2 | 88* | 0.1 | 12 | 20
SMILES | FLuc inh counter | FLuc act counter | TRAIL sens C8 | PPC-1+TRAIL kill
CCN(CC)C(=O)c1sc(NC(=O)C(Sc2ccccc2)c2ccccc2)c(C(=O)OC(C)C)c1C (centres undefined) | -3 | 1 | 9 | 20
COc1ccc(OC)c(/C=C/C(=O)c2ccc3c(c2)OCCO3)c1 | / | / | 65* | /
C/C(=N\NC(=O)c1ccc(CSc2nncn2C)cc1)c1cccs1 | 47 | 0.5 | 19 | 32
Clc1ccc(-c2cn3cccnc3n2)cc1 | 36 | 0.6 | 17 | 6
O=C(O)c1ccc(CNCc2cccc(Cl)c2)cc1 | -3 | 1 | 8 | 9
N#CC1(C#N)C(c2ccccc2)OC23CCCCCC2C1(C#N)C(=N)O3 (centres undefined) | -2 | 1 | -18 | -3
CC(C)c1ccc2oc3nc(N)c(C(=O)O)cc3c(=O)c2c1 | 95* | 0.1 | / | 83*
O=C(Nc1nnc(-c2cccs2)o1)c1ccco1 | 2 | 1 | -9 | 18
CN(C)C(=O)c1cn(-c2ccccc2)nc1-c1cc2ccccc2oc1=O | -3 | 1 | -1 | 19
COc1ccc(-c2cc3nc4n(c(=O)c3s2)CCCCC4)cc1 | / | / | 27 | 31
O=C(Nc1ccc(F)cc1)Nc1ccc2c(c1)CCC2 | / | / | 27 | /
N#C/C(=C/c1ccco1)c1nc2ccccc2s1 | 70* | 0.3 | 42 | 25
Cc1cc(NC(=O)c2ccccc2)n(C(C)(C)C)n1 | / | / | -10 | -5
COC(=O)c1cn[nH]c1NC(=S)Nc1ccc(C)cc1Cl | 54* | 0.5 | 7 | 18
CCCc1ccc(-c2cc(NC(=O)CSc3nnc(N)s3)n(-c3ccccc3)n2)cc1 | 65* | 0.3 | 63* | 32
O=C1CC(=O)C(n2cncn2)C(c2cccc(Cl)c2)C1 (centres undefined) | -7 | 1.1 | -3 | 13
COc1ccc(-c2nn(-c3ccccc3)cc2/C=N/N2C(=O)CSC2=S)cc1 | -6 | 1.1 | 69* | -12
CC(=O)Nc1ccc2nc(-c3ccccc3)cn2c1 | 70* | 0.3 | 54* | 47
Cc1c(C(=O)O)sc2nc(/C=C/c3ccccc3OC(F)F)[nH]c(=O)c12 | / | / | -4 | /
NC(=O)c1sc2nc3c(cc2c1N)CCC3 | 23 | 0.8 | 18 | 4
COc1cc(/C=C2\SC(=S)N(NC(=O)c3ccc(O)cc3)C2=O)ccc1O | / | / | 16 | /
O=C(O)c1cc(-c2ccc3ccccc3c2)nc2ccc(F)cc12 | / | / | 54* | /
CC(C)c1cc(C(=O)Nc2cccc(Cl)c2)no1 | 26 | 0.7 | -14 | 0
COc1cc2ccccc2cc1C(=O)OCC(=O)N1CCOCC1 | 1 | 1 | 0 | -14
COc1ccc2oc(-c3ccccc3)cc(=O)c2c1 | / | / | 72* | /
SMILES | FLuc inh counter | FLuc act counter | TRAIL sens C8 | PPC-1+TRAIL kill
O=c1cc(-c2ccccc2)[nH]c2ccccc12 | 4 | 1 | 8 | 7
O=C(Nc1ccc2nc(-c3cccs3)[nH]c2c1)c1ccco1 | 62* | 0.4 | 48 | 11
CCCCc1cc(=O)oc2c(C)c(OCC(=O)NCc3ccccn3)ccc12 | / | / | 6 | /
O=C(CC1(O)C(=O)N(Cc2cccc3ccccc23)c2ccccc21)c1cccnc1 (centres undefined) | 69* | 0.3 | 21 | 2
Nc1nnc(SCc2cccc(C(F)(F)F)c2)s1 | -1 | 1 | 1 | 6
COc1ccccc1C(OC(=O)c1cccs1)C(=O)NCc1ccco1 (centres undefined) | -4 | 1 | -7 | 20
O=C(Nc1ccccc1F)c1nc[nH]c1C(=O)NCc1ccccc1 | / | / | 9 | /
Cc1cc(NC(=O)c2cc(C)on2)no1 | 0 | 1 | -16 | -3
CCOC(=O)CNC(=O)CSc1nnc(NC(=O)c2ccccc2Cl)s1 | 69* | 0.3 | 44 | 40
O=C(O)C1C2C=CC(C2)C1C(=O)Nc1cccc(C(F)(F)F)c1 (centres undefined) | / | / | -18 | /
CNC(=O)c1[nH]cnc1C(=O)N[C@@H](Cc1ccccc1)C(=O)OC(C)(C)C | -4 | 1 | -5 | 6
NC1=C(Cl)C(=O)c2ccc(S(N)(=O)=O)cc2C1=O | / | / | 92* | /
O=C(Nc1cccc(-c2ccc(N3CCOCC3)nn2)c1)c1ccc(Cl)cc1 | / | / | 19 | /
CCN(C(=O)COc1cc(=O)n(C)c2ccccc12)c1cccc(Cl)c1 | -8 | 1.1 | -3 | 12
